APP 5'UTR act: APP 5'UTR luciferase reporter activation. actives 1% (n = 190,000). SH-SY5Y APP 5'UTR luciferase reporter, luminescence; zero percent = DMSO vehicle wells. activation, % at 2 µM. AID 1276;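 active = activation above a set limit, based on mean plus 3 SD of controls, cut at about 140% in these data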
STAT3 act: STAT3 signaling activation; AID 871; actives 0.91% (n = 190,000); U3A cells, IL-6 STAT3-luciferase reporter, luminescence; 100% = signal with IL-6 EC80 alone; activation (% of control), % at 5.6 µM;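 active = activation above the screen-wide mean of compound activation plus 3 SD, cut at about 130% in these data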;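 note: 0% = background luminescence of wells with medium and substrate only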
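Test system: Human STAT1-deficient U3A cells with stable STAT3-luciferase reporter | Also added: Interleukin-6, 33 ng/mL | Timing: Compound pre-incubation 1 h before IL-6, then 6 h stimulation at 37 °C | Technique: Luciferase reporter luminescence | Read-out: Percent of IL-6-only median luminescence | Benchmarks: IL-6-only wells as 100% reference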
STAT3 blocker: STAT3 signaling inhibition. inhibition, % at 5.5 µM. U3A cells, IL-6 STAT3-luciferase reporter, luminescence; host cell line lacks STAT1. actives 0.89% (n = 190,000). AID 862;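 active = inhibition above the mean inhibition across all screened compounds plus 3 SD, cut at about 44% in these data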;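 note: 0% = DMSO only wells and 100% = 100 µM nifuroxazide control wells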
STAT1 inh: inhibitors of IFN-gamma induced STAT1 signaling; NIH 3T3 STAT1-luciferase reporter, luminescence; inhibition, % at 5.5 µM; actives 0.35% (n = 200,000);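 active = inhibition above a set limit, the mean inhibition across all tested compounds plus 3 SD, cut at about 34% in these data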;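 note: 0% = IFN-gamma with DMSO and 100% = IFN-gamma with 300 µM nifuroxazide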
STAT1 activator: increases IFN-gamma driven STAT1 reporter signal | NIH 3T3 STAT1-luciferase reporter, luminescence; 100% = IFN-gamma alone, no compound | activation (% of control), % at 5.5 µM | actives 2.6% (n = 200,000) | AID 932;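 active = activation above the screen-wide mean activation plus 3 SD, cut at about 130% in these data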;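 note: raw ratio to IFN-gamma control signal so 100% means no change and 0% no light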
NF-kB expr up: compounds increasing NF-kB expression in human neuronal cells; NF-kB reporter expression; hits give high values; fold change at 12.5 µM; actives 1.6% (n = 190,000); in the data active = fold change above about 3.3
Starred values were filed as active, the others as inactive; . = no result shown. An excerpt weighted towards active compounds, which were near 5.1% of everything screened.

SMILES	APP 5'UTR act	STAT3 act	STAT3 blocker	STAT1 inh	STAT1 activator	NF-kB expr up
CC(=NCc1ccco1)c1c(C)[nH]n(-c2nc3ccccc3s2)c1=O	152.8*	92.1	10.8	-43.0	128.0	1.53
COc1cccc(-c2nc(-c3ccccn3)no2)c1	35.3	19.1	94.6*	59.5*	45.7	0.93
Cc1cc(N2CCC(C)CC2)nc(SCC(=O)c2ccccc2)n1	-8.6	87.4	16.4	-1.9	101.7	0.6
O=C(NC1CCCC1)C(c1ccc(F)cc1)N(Cc1ccccc1Cl)C(=O)CCl (stereo unspecified)	-4.4	104.1	-7.7	3.8	96.6	1
COc1cccc(-c2cc(C(=O)N3C(C)CCCC3C)no2)c1 (stereo unspecified)	71.4	124.9	-20.2	-39.6	136.4*	3.31*
O=C(c1ccccc1)c1nnc(-c2ccccc2F)o1	90.0	89.9	15.7	-16.0	114.8	9.75*
O=C(/C=C/c1ccccc1)c1ccc2c(c1)OCCCCO2	147.0*	112.2	-10.1	-44.5	139.7*	2.64
Cc1ccc2c(c1)c1cccc3c1n2CCN3CCC(N)=O	88.3	124.6	-22.2	-47.2	142.9*	1.48
C#CC(=O)N(c1cc(OC)ccc1OC)C(C(=O)NC1CCCC1)c1cccs1 (stereo unspecified)	-11.2	10.5	114.4*	74.7*	33.3	0.17
CC(C)c1ccc2oc(-c3cc(N)ccc3O)nc2c1	157.9*	71.1	35.9	-17.4	116.0	2.36
COC(=O)C(C(=O)Nc1nc2ccccc2s1)C1CCCC1 (stereo unspecified)	-13.8	113.0	-12.9	3.9	94.7	1.16
c1ccc(-c2noc(-c3cccnc3)n2)nc1	75.0	84.8	19.6	-29.7	128.8*	1.84
S=c1nc(-c2ccc(Br)cc2)oc2c1CCCC2	-5.1	122.2	-22.4	-14.7	113.5	1.48
Cc1ccc2nc(NC(=O)c3ccco3)sc2c1	83.7	21.7	94.0*	59.1*	45.4	1.79
Cc1c(C(N)=O)sc2ncn(CC(=O)N3CCC(C)CC3)c(=O)c12	17.6	102.5	-6.1	7.8	92.8	0.91
CCN1C(=O)S/C(=C\c2ccc(N3CCOCC3)cc2C)C1=O	34.4	118.3	-17.5	-49.1	143.8*	1.39
Cc1ccc(C(=O)C2(C)C3c4cc(Br)ccc4OC(=O)C32C(=O)c2ccco2)cc1 (stereo unspecified)	-4.8	96.2	8.8	2.2	98.0	0.95
OCCC1CN(Cc2ccc3c(c2)CCO3)CCN1C1CCCC1 (stereo unspecified)	-3.8	106.2	-3.6	2.0	96.4	1.12
COc1ccccc1C(=O)NNC(=O)c1ccc(Cl)cc1	2.4	102.5	0.6	-17.9	114.4	1.7
Cc1cc(CNC(=S)Nc2ccc(Br)cc2Cl)nn1C	9.0	103.3	2.7	-1.3	99.2	1
Oc1ccc(Cl)cc1CNc1ccc(Br)cn1	59.4	104.7	-3.0	-3.6	103.3	4.88*
O=C(O)c1ccc2c(c1)C(=O)N(c1cccc(-c3nc4ccccc4s3)c1)C2=O	35.6	87.7	17.6	-34.2	129.5*	1.47
O=[N+]([O-])c1ccc2nc(-c3ccccc3)[nH]c2c1	109.4	99.2	-1.5	-40.2	140.8*	1.26
CC(=O)c1ccc(OC(=O)C2c3ccccc3Oc3ccccc32)cc1	-3.6	101.5	5.4	1.4	98.7	0.92
Oc1ccc(-c2n[nH]c(C(F)(F)F)c2-c2ccccc2)c(O)c1	4.7	40.5	71.9*	41.5*	61.4	0.81
SMILES	APP 5'UTR act	STAT3 act	STAT3 blocker	STAT1 inh	STAT1 activator	NF-kB expr up
O=C(Cc1sc(Nc2ccccc2)nc1-c1ccccc1)NCc1ccccn1	8.2	106.5	-2.4	-30.1	130.4*	1.37
CCOC(=O)c1c(-c2ccccc2)nc2cc(C)ccn12	57.1	105.8	-5.9	-37.3	133.3*	1.96
CC(=O)N1CCN(Cc2nc3cc(NC(=O)NC4CCCCC4)ccc3n2C)CC1	9.0	101.7	2.9	-4.2	101.1	1.17
CCNC(=O)Nc1ccc(-n2nc(C)c(C(=O)OCC)c2C)nc1	-1.0	100.1	1.1	0.1	98.6	1.2
COc1ccc(NC(=O)c2ccccn2)cc1	79.8	34.0	77.4*	26.9	83.8	3.33*
CC1CCc2nc(NC(=O)C3COc4ccccc4O3)sc2C1 (stereo unspecified)	167.8*	28.3	90.7*	49.4*	55.4	1.36
Cc1ccc(C(=O)N2c3ccccc3CC2C)o1 (stereo unspecified)	133.5	92.4	13.6	-57.5	148.5*	1.05
C/C(=N\NC(=O)COc1ccccc1[N+](=O)[O-])c1cccs1	41.2	115.2	-17.3	-47.6	144.2*	1.9
Cc1cccc(C)c1NC(=O)NC1(C(=O)N2CCOCC2)CCCCC1	3.1	97.9	4.1	-0.9	99.8	1.06
C/C(=N\NC(=O)c1cccc(S(=O)(=O)N2CCCC2)c1)c1cccs1	-0.1	103.5	-0.4	-12.9	110.0	1.23
Cn1c(NC(=O)c2cccnc2)nc2ccccc21	73.6	99.1	6.4	-52.1	147.7*	2.17
Cc1cc(C(F)(F)F)nc(-n2cc(-c3cccc(N)c3)nn2)n1	1.5	87.0	24.6	-6.9	105.4	1
Cc1ccc2nc(SCC(=O)N3CCCC3)[nH]c2c1	115.2	96.3	8.3	-47.9	143.9*	3.2
O=C(CC1C(=O)NCCN1Cc1ccc(F)cc1)NCCCn1cccn1 (stereo unspecified)	-1.7	108.6	-7.7	1.4	97.0	0.74
O=C(CSc1nc2ccccc2o1)Nc1nc(-c2ccccc2)cs1	74.5	108.6	-3.9	-52.3	147.4*	0.5
CCOc1ccc(C(=O)Nc2ccc(C(F)(F)F)n(C)c2=O)cc1	-12.3	76.6	29.9	-5.2	104.7	1.19
O=C(CNC(=O)c1cccc(F)c1)N/N=C/C=C/c1ccccc1	20.1	97.7	7.7	-1.3	99.5	1.02
Cc1cc(C)nc(/N=C(\N)N(Cc2ccccc2)Cc2ccccc2)n1	-9.1	106.1	-7.9	26.8	75.0	0.8
O=C(NCCc1cccs1)C12CN(Cc3ccccc3)CC1C(c1cccc([N+](=O)[O-])c1)=NO2 (stereo unspecified)	11.0	112.8	-9.2	-5.9	105.4	0.64
CCN(C(=O)c1ccco1)c1nnc(-c2ccc(OC)cc2)s1	2.8	79.0	28.6	-3.9	103.6	3.63*
Cc1ccnc(NC(=S)NC(=O)/C=C/c2ccco2)c1	85.8	104.6	0.8	-47.1	143.6*	2.4
COc1ccc2c(c1OC)C(=O)N1c3cccc(Cl)c3C(=O)OC21 (stereo unspecified)	11.1	96.4	6.8	-3.9	103.5	1.2
CC(=O)c1ccc2c3c(cccc13)C(=O)N(CCc1ccccc1)C2=O	96.6	182.7*	-101.3	-36.2	132.4*	1.66
